Results: ChEMBL document CHEMBL4513216, “Probing the Open Global Health Chemical Diversity Library for Multistage-Active Starting Points for Next-Generation Antimalarials” (ACS Infect Dis, 2020)

Test: Toxicity liver stage against HepG2, at 10uM
Assay type: cell-based
Set-up: test concentration 10 uM, cell line HepG2-A16-CD81EGFP
Conditions: human, HepG2-A16-CD81EGFP cells; read-out: INHIBITION
Summary of the method: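 Uninfected HepG2-A16-CD81EGFP cells, 3 × 10^3 per well, 1536-well, plated on prespotted compound at 10 μM final, parasite-free screening media added to match infected plates; puromycin 10 μM positive, DMSO 0.5% negative; run in parallel with 48 h PbLuc assay at 37 °C, 5% CO2; viability by CellTiter-Glo luminescence, normalized to controls.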

| Compound | cytotoxicity at 10 µM [%] |
| --- | --- |
| CCn1ccnc1CN(C)Cc1nc(CCC(C)C)no1 | 2.89 |
| CCc1nc(-c2ccc(NC(=O)N3CCC4(CC3)OCCO4)cc2)no1 | 7.27 |
| COc1cnc(CSc2nnc(C)s2)cc1OCC(=O)NC(C)(C)C | 9.82 |
| CO[C@H]1CN(C)S(=O)(=O)[C@@]12CCN(Cc1ccccc1)C2 | 1.79 |
| CC(=O)c1cc2c(=O)[nH]c(=O)n(C)c2nc1C | -2.89 |
| COCCNc1nc(N2CCOCC2)nc2nccnc12 | 4.09 |
| CC(C)C[C@H](NC(=O)Cn1ccc2c(Cl)cccc21)C(=O)O | 5.19 |
| Cc1cc(-c2nn3c(C(C)C)nnc3s2)on1 | 0.9 |
| CC1CCN(C(=O)c2cn(-c3cc(N4CCSCC4)ncn3)cn2)CC1 | -3.75 |
| O=S(=O)(NCCC(O)c1cccs1)c1ccccc1 (stereo unspecified) | -3.82 |
| Cn1ncc2c1NC(=O)CC2c1ccccc1Br (stereo unspecified) | 49 |
| CC1=Nc2c(c(O)nn2C(C)C)C(c2cccnc2)S1 (stereo unspecified) | 2.93 |
| CCn1nc(C)c2nc(C(C)C)nc(NCC(C)O)c21 (stereo unspecified) | 8.02 |
| CCS(=O)(=O)Nc1cnn(Cc2cccc(C)c2)c1 | 0.724 |
| CCn1ncc2c(C(F)(F)F)cc(-c3ccn(C)n3)nc21 | 4.75 |
| Oc1ccccc1-c1n[nH]c(C2CCCO2)n1 (stereo unspecified) | -5.22 |
| CCC(=O)Nc1nnc(CCOc2cccc(OC)c2)s1 | 5.73 |
| CN(C)S(=O)(=O)c1ccc(CNC(=O)C2CC(=O)N(C(C)(C)C)C2)cc1 (stereo unspecified) | 2.13 |
| O=C(N[C@@H]1CN(Cc2c[nH]nc2-c2ccccc2)C[C@H]1O)c1cc[nH]n1 | 2.8 |
| Cc1cnc(CCNC(=O)C2CN(C(=O)Cc3ccc(F)cc3)C2)s1 | 0.82 |
| CN1C(=O)CO[C@H]2CN(C(=O)c3ccc4c(c3)CCCC4)C[C@@H]21 | 5.45 |
| O=C(O)c1cncc(Cc2ccc(F)cc2)c1 | 2.39 |
| Cc1cc(C(=O)NCc2ccc(F)cc2)nc(C2CCCN2C)n1 (stereo unspecified) | -28.7 |

| Compound | cytotoxicity at 10 µM [%] |
| --- | --- |
| CCCc1ncc(CNC2(c3ccc(Cl)cc3)CCC2)cn1 | -9.48 |
| Cc1n[nH]c(C)c1-c1nccnc1CC1CCN(S(C)(=O)=O)C1 (stereo unspecified) | -10.4 |
| Cc1cc(F)ccc1S(=O)(=O)NCc1[nH]ncc1Br | 15.1 |
| CC(C)(C)n1cc(CNC2CCN(C(=O)c3ccncc3)CC2)cn1 | -6.72 |
| CN(CCc1ccncc1)C(=O)c1sccc1OC(F)F | -9.32 |
| CC(C)N1CCCC(CNC(=O)CN(C)S(=O)(=O)c2ccccc2)C1 (stereo unspecified) | -3.88 |
| CCC(=O)NCC(=O)NC(C)c1sc(-c2ccccc2F)nc1C (stereo unspecified) | 9.65 |
| CCN(CC)CCn1cc(NC2CCSCC2)cn1 | 2.5 |
| O=C(NCc1cccc(N2CC=CC2)c1)NCC(F)(F)F | 8.89 |
| CCc1ccc(C2COCCN2C(=O)Nc2cccc(C(C)=O)c2)o1 (stereo unspecified) | -7.13 |
| CS(=O)(=O)NCC1CCCN(c2ccc(C#N)cn2)C1 (stereo unspecified) | -11.1 |
| CN1CCN(C(=O)C2CCCc3[nH]ncc32)CC1 (stereo unspecified) | 0.247 |
| N#Cc1cccc(OCCN2CCCC2C(=O)NC2CC2)c1 (stereo unspecified) | -3.78 |
| Cc1ccc(NC(=O)CNc2cccc(C(N)=O)c2C)c(C)c1 | 17.6 |
| Cn1ccnc1CN(Cc1cccnc1)CC1CCCO1 (stereo unspecified) | 15.2 |
| N#Cc1cccc(S(=O)(=O)CCN2CCOC2=O)c1 | -2.32 |
| O=C1CC(CNc2cncc(Br)c2)c2ccccc2N1 (stereo unspecified) | -5.19 |
| N#Cc1cccnc1NCCC1CCN(CC(F)(F)F)CC1 | 11 |
| Cn1cnn(CC(=O)NCc2ccccc2F)c1=O | 2.4 |
| O=C(Cc1ccc(-n2cnnn2)cc1)Nc1nncs1 | 5.47 |
| COc1cc(C(C)=O)ccc1SCC(=O)Nc1ccc(C)cn1 | 4.43 |
| CCN(Cc1ccoc1)C(=O)c1ccc(C)c(S(N)(=O)=O)c1 | -4.63 |
| CNS(=O)(=O)CC(=O)N(Cc1ccsc1)c1ccccc1 | -2.4 |

| Compound | cytotoxicity at 10 µM [%] |
| --- | --- |
| Cc1cnn(CC2CCCN2c2ncnc3c2CCC3)c1 (stereo unspecified) | 7.84 |
| CCOc1ccc(CN(C)C(C)C(=O)Nc2cc(C)no2)cc1 (stereo unspecified) | 10.6 |
| COc1cccc(-c2n[nH]cc2CNCC2CCS(=O)(=O)C2)c1 (stereo unspecified) | -3.54 |
| Cc1cc(CN2CCCC(NS(C)(=O)=O)C2)ccc1-n1cncn1 (stereo unspecified) | 3.78 |
| O=C(NCc1ccnc(O)c1)NCC1CCCC1 | 3.57 |
| CCN(Cc1ccc(Cl)s1)S(=O)(=O)CCOC | 12.1 |
| CSCCCNC(=O)Nc1cccc(-c2nccn2C)c1 | -6.25 |
| Cc1ccc(S(=O)(=O)Nc2ccc(-n3cccc3C(=O)O)c(C)c2)s1 | 6.15 |
| N#Cc1ncn(CCC(=O)Nc2c(Cl)cccc2Cl)n1 | -11.4 |
| CCNC(=O)c1ccoc1CN1c2ccccc2CC1C (stereo unspecified) | -10.2 |
| COc1cccc2c1OCC(NC(=O)NC1CCN(C3CC3)CC1)C2 (stereo unspecified) | -10.7 |
| CN(C)C(=O)COCC1CN(Cc2ccoc2)Cc2nnn(C)c21 (stereo unspecified) | 1.81 |
| Cc1nc2c(c(N3CC=CC3)n1)CCN(c1ncccc1C(N)=O)CC2 | -10.2 |
| CCCc1nnc(C(=O)N(C)Cc2ccc(OC)cc2)o1 | 2.64 |
| CCC(CO)N(Cc1ccco1)C(=O)c1ccc(F)cc1Cl (stereo unspecified) | -0.247 |
| CCN1CC(C(=O)NCCc2csc(-c3ccncc3)n2)CC1=O (stereo unspecified) | -5.64 |
| Cc1n[nH]c(CN2CCN(C(=O)C3CCC3)[C@@H]3CS(=O)(=O)C[C@@H]32)n1 | -10.8 |
| CC(C)(C)C1CCC(NCCN2CCOCC2)CC1 (stereo unspecified) | 0.741 |
| c1ccc(-c2nc3c(c(NCCn4ccnn4)n2)CCNCC3)nc1 | -51.1 |
| Cc1ncsc1CCN(C)C(=O)CN1CC2(CCCC2)CC1=O | 2.19 |
| CN(Cc1noc2c1CCCC2)C(=O)Nc1cncc(F)c1 | 2.26 |
| CC(C)(O)CCc1ccc(C(=O)NCCC2CCOC2)cc1 (stereo unspecified) | 0.824 |
| Cc1ccc(N(CC(=O)NCc2nnc3n2CCC3)S(C)(=O)=O)cc1 | -4.66 |

| Compound | cytotoxicity at 10 µM [%] |
| --- | --- |
| COc1nccnc1-c1cc(NC2CCNCC2)nc2[nH]ccc12 | -10.7 |
| C[C@@H]1CN(c2nc3c(cc2C(N)=O)CCC3)CC[C@@]1(O)C1CCC1 | 0.186 |
| Cc1cc(C(=O)N2CCCC(c3nccn3C)C2)cc(S(N)(=O)=O)c1C (stereo unspecified) | 5.5 |
| Cc1cnccc1-n1nc(C(C)C)nc1CCc1cnccn1 | 1.92 |
| Cc1nc(N2C[C@H]3CC[C@@H](C2)N3)nc2cc(S(C)(=O)=O)ccc12 | -7.71 |
| COCCNc1nc2c(c(NCc3ccncc3)n1)CCNCC2 | -2.18 |
| CCn1c(CN(C)C)nnc1C1CCN(Cc2cccc(OC)c2)CC1 | -13.6 |
| Cc1ccc([C@@H]2CN(C(=O)c3csc(C)n3)C[C@H]2NC(=O)C2CC2)cc1 | -5.99 |
| COC(=O)C1CCN(C(=O)c2ccc(N(C)S(C)(=O)=O)c(C)c2)CC1 | -1.18 |
| CCC(=O)N1CCC(c2nnc(Cn3cncn3)n2C2CC2)CC1 | -15.4 |
| CN(Cc1cnn(C)c1)C(=O)NCCc1ccc2c(c1)OCCO2 | -15.4 |
| O=C(c1ccc(Cn2ccccc2=O)o1)N1CCC2(CC1)OCCO2 | -12.8 |
| Cc1nc(CN2CCCC(N(C)CC3(O)CCCCC3)C2)no1 (stereo unspecified) | -10.3 |
| CCc1nc(C2CCCN2CC(=O)NCCOc2ccccc2)no1 (stereo unspecified) | -16.4 |
| Cn1cc(C(=O)N2CCN(Cc3ccsc3)CC2)cn1 | -10 |
| c1ncn(CC2CN(Cc3nc(-c4ccsc4)no3)CCO2)n1 (stereo unspecified) | -4.72 |
| CCc1nnc2n1CCN(Cc1ncc(-c3ccc(F)cc3)o1)C2 | -9.42 |
| Cc1ccc(C)c(C(C)NC(=O)N2CCC(n3cncn3)CC2)c1 (stereo unspecified) | -8.78 |
| Cc1cc(C(=O)N2CCN(Cc3ccsc3)CC2)n(C)n1 | 1.98 |
| COc1ccc(C(=O)NCCNC(=O)c2scnc2Cl)cc1 | -16.8 |
| Cc1ccc(S(=O)(=O)N2CCc3ccc(F)cc32)cc1C(=O)O | -19.4 |
| COCc1nc(C(=O)N2CCCC2c2cc(C)no2)cs1 (stereo unspecified) | -12.9 |
| Cc1cc(C)cc(OCCC(=O)N2CCCC(n3cncn3)C2)c1 (stereo unspecified) | -3.76 |

| Compound | cytotoxicity at 10 µM [%] |
| --- | --- |
| Cc1n[nH]c(C)c1C1COCCN1C(=O)c1cc(Cl)c[nH]1 (stereo unspecified) | -4.12 |
| O=C1C(NCc2nnc3n2CCCC3)CCCN1c1cccc(F)c1 (stereo unspecified) | -9.68 |
| COc1cc(C)nc(N2CCN(C(=O)CN(C)C3CC3)CC2)n1 | -4.43 |
| CCc1nc(C2CCCN2C(=O)c2nccnc2N)no1 (stereo unspecified) | -18.7 |
| CCN1CCN(C(=O)c2cc(C(=O)OC)nn2-c2ccccc2)CC1 | -13.4 |
| CCc1nc(CN(C(C)=O)C2CCN(CCc3cnn(C)c3)C2)no1 (stereo unspecified) | -6.38 |
| Cc1cc(C(=O)NC2CCc3nc(C)cn3C2)[nH]n1 (stereo unspecified) | -5.15 |
| COCCOCc1cccc(NC(=O)N2CCCC2c2ccncc2)c1 (stereo unspecified) | 6.79 |
| O=C(N[C@H]1CN[C@H]2CCCO[C@H]21)c1cccnc1 | -9.99 |
| Cc1cc(O)nc(C2CCCNC2)n1 (stereo unspecified) | -9.14 |
| CN1CCN(C(=O)Cc2cccc(F)c2)Cc2cccnc21 | -6.17 |
| O=C([C@@H]1COC[C@H]2CN(C3CCOCC3)C[C@H]21)N1CCCCO1 | -6.28 |
| CCOCC1CN(Cc2cccs2)Cc2nn(C)cc21 (stereo unspecified) | -75.2 |
| CC(C)N1CCO[C@H]2CN(C(=O)c3ccccn3)C[C@H]21 | -67.6 |
| CN(C)CCn1c2c(ccc1=O)CCN(Cc1cnn(C)c1)CC2 | -2.65 |
| CN(C)C(=O)CN1CCOCC2(CCN(c3ncc(F)cn3)CC2)C1 | 0.419 |
| CC(C)(C)c1ccc(CN2C[C@H]3CC(O)C[C@H]3C2)c(OCC(N)=O)c1 (stereo partly specified) | 2.71 |
| COc1ccc(-n2cc3[nH][nH]c(=O)n3c2=O)cc1 | 10.3 |
| CC(C)(C)c1cc(CN2C[C@@H]3CC[C@H]2CN(Cc2ccccn2)C3)n[nH]1 | -0.123 |
